In brackets after ≈: the same amount, converted by molar mass.
How the values were obtained:
Enterococcus faecalis [1] = assay: Antimicrobial activity against Streptococcus faecalis (ATCC 10541); format: functional
Summary of the method: (§1)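 Agar dilution MIC. Stocks and twofold serial dilutions in DMF or 50% aqueous DMF were mixed 1:100 into molten Eugon agar, giving final 100, 50, 25, 12.5, 6.2, 3.1 mcg/mL (further dilutions sometimes) and ≤1% DMF. Inocula came from 24 h Eugon agar slants at 32 °C, suspended at 10⁶ cells/mL and applied with a Steers replicator. MIC (lowest concentration inhibiting growth) was read after 24 h at 32 °C.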

Aspergillus niger = assay: Antimicrobial activity against Aspergillus niger (ATCC 16404); format: functional
Summary of the method: (§2)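 Spores came from Eugon agar slants grown 1 week at 32 °C, suspended at 10⁶/mL in Eugon broth or saline, and applied by Steers replicator. The lowest inhibitory concentration was read after 48-72 h at 32 °C.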

Candida albicans [2] = assay: Compound was tested for the antimicrobial activity against Candida albicans (ATCC 10231, NRRL Y-477); Range is 50 to >100; format: functional; summary of the method: as §1
Staphylococcus aureus [3] = assay: Antimicrobial activity against Staphylococcus aureus (ATCC 6538, NRRL B2747); Range is <3.1-6.2; format: functional; summary of the method: as §1
Trichophyton benhamiae [4] = assay: Compound was tested for the antimicrobial activity against Trichophyton mentagrophytes (ATCC 4807); Range is 6.2-12.5; format: functional, Arthroderma benhamiae; summary of the method: as §2
Staphylococcus aureus [5] = assay: Antimicrobial activity against Staphylococcus aureus (ATCC 6538, NRRL B2747); format: functional; summary of the method: as §1
Candida albicans [6] = assay: Antimicrobial activity against Candida albicans (ATCC 10231, NRRL Y-477); format: functional; summary of the method: as §1
Trichophyton benhamiae [7] = assay: Antimicrobial activity against Trichophyton mentagrophytes (ATCC 4807); format: functional, Arthroderma benhamiae; summary of the method: as §2
Staphylococcus aureus [8] = assay: Compound was tested for the antimicrobial activity against Staphylococcus aureus (ATCC 6538, NRRL B2747); Range is 0.25-0.5; format: functional; summary of the method: as §1
[9] = tested on: Staphylococcus epidermidis; assay: Compound was tested for its antimicrobial activity against Staphylococcus epidermidis (ATCC 12228); format: functional; summary of the method: as §1
Staphylococcus aureus [10] = assay: Compound was tested for its antimicrobial activity against Staphylococcus aureus(9-267); format: functional; summary of the method: as §1
Cutibacterium acnes = assay: Compound was tested for its antimicrobial activity against Propionibacterium acnes (ATCC 6919); format: functional
Summary of the method: (§3)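 Anaerobic bacteria were grown 72 h at 32 °C in fluid thioglycollate medium and used undiluted to inoculate, by Steers replicator, Eugon agar containing serial twofold compound dilutions made in DMF or 50% aqueous DMF (final 100 to 3.1 mcg/mL, ≤1% DMF). MIC was read after 72 h of anaerobic incubation (Gas-Pak jar) at 37 °C.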

Staphylococcus aureus [11] = assay: Compound was tested for its antimicrobial activity against Staphylococcus aureus (NRRL B2747); format: functional; summary of the method: as §1
Enterococcus = assay: Compound was tested for its antimicrobial activity against Enterococcus (9-25)
Bacillus subtilis = assay: Compound was tested for its antimicrobial activity against Bacillus subtilis (ATCC 6633); format: functional; summary of the method: as §1
Staphylococcus aureus [12] = assay: Compound was tested for its antimicrobial activity against Staphylococcus aureus (ATCC 151); format: functional; summary of the method: as §1
Staphylococcus aureus [13] = assay: Compound was tested for its antimicrobial activity against Staphylococcus aureus(9-195); format: functional; summary of the method: as §1
Enterococcus faecalis [14] = assay: Compound was tested for its antimicrobial activity against Streptococcus faecalis (ATCC 10541); format: functional; summary of the method: as §1
Trichophyton benhamiae [15] = assay: Compound was tested for the antimicrobial activity against Trichophyton mentagrophytes (ATCC 4807); Range is 25-50; format: functional, Arthroderma benhamiae; summary of the method: as §2
Candida albicans [16] = assay: Compound was tested for the antimicrobial activity against Candida albicans (ATCC 10231, NRRL Y-477); Range is 50-100; format: functional; summary of the method: as §1
Trichophyton benhamiae [17] = assay: Compound was tested for the antimicrobial activity against Trichophyton mentagrophytes (ATCC 4807); Range is <3.1-12.5; format: functional, Arthroderma benhamiae; summary of the method: as §2
Trichophyton benhamiae [18] = assay: Compound was tested for the antimicrobial activity against Trichophyton mentagrophytes (ATCC 4807); Range is 100 to >100; format: functional, Arthroderma benhamiae; summary of the method: as §2
Trichophyton benhamiae [19] = assay: Compound was tested for the antimicrobial activity against Trichophyton mentagrophytes (ATCC 4807); Range is 12.5-25; format: functional, Arthroderma benhamiae; summary of the method: as §2
Candida albicans [20] = assay: Compound was tested for the antimicrobial activity against Candida albicans (ATCC 10231, NRRL Y-477); Range is 25 to >100; format: functional; summary of the method: as §1
Trichophyton benhamiae [21] = assay: Compound was tested for the antimicrobial activity against Trichophyton mentagrophytes (ATCC 4807); Range is 6.2-25; format: functional, Arthroderma benhamiae; summary of the method: as §2
Trichophyton benhamiae [22] = assay: Compound was tested for the antimicrobial activity against Trichophyton mentagrophytes (ATCC 4807); Range is 6.1-12.5; format: functional, Arthroderma benhamiae; summary of the method: as §2
Staphylococcus aureus [23] = assay: Compound was tested for the antimicrobial activity against Staphylococcus aureus (ATCC 6538, NRRL B2747); Range is 6.2-12.5; format: functional; summary of the method: as §1
Candida albicans [24] = assay: Compound was tested for the antimicrobial activity against Candida albicans (ATCC 10231, NRRL Y-477); Range is 12.5-100; format: functional; summary of the method: as §1
[25] = Compound was tested for its antimicrobial activity against Sarcina subflava (ATCC 7468); format: functional; summary of the method: as §1
Staphylococcus aureus [26] = assay: Compound was tested for its antimicrobial activity against Staphylococcus aureus (9-195); format: functional; summary of the method: as §1
[27] = tested on: Clostridium acetobutylicum; assay: Compound was tested for its antimicrobial activity against Clostridium acetobutylicum (ATCC 824); format: functional; summary of the method: as §3
Staphylococcus aureus [28] = assay: Compound was tested for its antimicrobial activity against Staphylococcus aureus (9-267); format: functional; summary of the method: as §1
Staphylococcus aureus [29] = assay: Compound was tested for its antimicrobial activity against Staphylococcus aureus (ATCC 6538); format: functional; summary of the method: as §1

C=C1C(=O)c2ccccc2OC1c1cccc2ccccc12 (stereo unspecified)
MIC (Enterococcus faecalis [1]): 50 mg/L (≈ 175 µM) | MIC (Aspergillus niger): > 100 mg/L | MIC (Candida albicans [2]): > 50 mg/L | MIC (Staphylococcus aureus [3]): < 3.1 mg/L | MIC (Trichophyton benhamiae [4]): 6.2 mg/L (≈ 21.7 µM)

O=C1/C(=C/Cl)C(c2ccccc2)Oc2ccccc21 (stereo unspecified)
MIC (Staphylococcus aureus [5]): > 100 mg/L | MIC (Enterococcus faecalis [1]): > 100 mg/L | MIC (Aspergillus niger): > 100 mg/L | MIC (Candida albicans [6]): > 100 mg/L | MIC (Trichophyton benhamiae [7]): > 100 mg/L

C=C1C(=O)c2ccccc2OC1(c1ccccc1)c1ccccc1
MIC (Staphylococcus aureus [8]): 0.25 mg/L (≈ 0.8 µM) | MIC [9]: 0.25 mg/L (≈ 0.8 µM) | MIC (Enterococcus faecalis [1]): 0.78 mg/L (≈ 2.5 µM) | MIC (Staphylococcus aureus [10]): 0.5 mg/L (≈ 1.6 µM) | MIC (Cutibacterium acnes): 3.1 mg/L (≈ 9.92 µM) | MIC (Staphylococcus aureus [11]): 0.5 mg/L (≈ 1.6 µM) | MIC (Enterococcus): 1 mg/L (≈ 3.2 µM) | MIC (Bacillus subtilis): 0.25 mg/L (≈ 0.8 µM) | MIC (Trichophyton benhamiae [7]): > 100 mg/L | MIC (Staphylococcus aureus [12]): 0.25 mg/L (≈ 0.8 µM) | MIC (Staphylococcus aureus [13]): 0.5 mg/L (≈ 1.6 µM) | MIC (Enterococcus faecalis [14]): 1 mg/L (≈ 3.2 µM)

C=C1C(=O)c2ccccc2OC1(C)C
MIC (Staphylococcus aureus [5]): > 100 mg/L | MIC (Trichophyton benhamiae [15]): 25 mg/L (≈ 133 µM) | MIC (Enterococcus faecalis [1]): > 100 mg/L | MIC (Aspergillus niger): > 100 mg/L | MIC (Candida albicans [16]): 50 mg/L (≈ 266 µM)

C=C1C(=O)c2ccccc2OC1c1cccc(Cl)c1 (stereo unspecified)
MIC (Staphylococcus aureus [3]): < 3.1 mg/L | MIC (Trichophyton benhamiae [17]): < 3.1 mg/L

CN(C)/C=C1\C(=O)c2ccccc2OC1c1ccccc1 (stereo unspecified)
MIC (Staphylococcus aureus [5]): > 100 mg/L | MIC (Enterococcus faecalis [1]): > 100 mg/L | MIC (Aspergillus niger): > 100 mg/L | MIC (Candida albicans [6]): > 100 mg/L | MIC (Trichophyton benhamiae [7]): 100 mg/L (≈ 358 µM)

C=C1C(=O)c2cc(Br)ccc2OC1c1ccccc1 (stereo unspecified)
MIC (Staphylococcus aureus [5]): 50 mg/L (≈ 159 µM) | MIC (Enterococcus faecalis [1]): > 100 mg/L | MIC (Trichophyton benhamiae [18]): > 100 mg/L | MIC (Aspergillus niger): > 100 mg/L | MIC (Candida albicans [6]): > 100 mg/L

C=C1C(=O)c2ccccc2OC1c1ccc(N(C)C)cc1 (stereo unspecified)
MIC (Aspergillus niger): 100 mg/L (≈ 358 µM) | MIC (Trichophyton benhamiae [19]): 12.5 mg/L (≈ 44.7 µM)

C=C1C(=O)c2ccccc2OC1c1ccc2ccccc2c1 (stereo unspecified)
MIC (Enterococcus faecalis [1]): 50 mg/L (≈ 175 µM) | MIC (Candida albicans [20]): > 25 mg/L | MIC (Aspergillus niger): > 100 mg/L | MIC (Staphylococcus aureus [3]): < 3.1 mg/L | MIC (Trichophyton benhamiae [21]): 6.2 mg/L (≈ 21.7 µM)

C=C1C(=O)c2ccccc2OC1c1ccc(Br)cc1 (stereo unspecified)
MIC (Trichophyton benhamiae [22]): 6.1 mg/L (≈ 19.4 µM) | MIC (Staphylococcus aureus [3]): < 3.1 mg/L

CN(C)CC1C(=O)c2ccccc2OC1c1ccccc1 (stereo unspecified)
MIC (Staphylococcus aureus [23]): 6.2 mg/L (≈ 22 µM) | MIC (Candida albicans [24]): 12.5 mg/L (≈ 44.4 µM) | MIC (Trichophyton benhamiae [17]): < 3.1 mg/L

Oc1c(Cl)cc(Cl)c(Cl)c1Cc1c(O)c(Cl)cc(Cl)c1Cl [HEXACHLOROPHENE]
MIC [9]: 0.5 mg/L (≈ 1.23 µM) | MIC [25]: 0.06 mg/L (≈ 0.147 µM) | MIC (Staphylococcus aureus [26]): 1 mg/L (≈ 2.46 µM) | MIC [27]: 0.06 mg/L (≈ 0.147 µM) | MIC (Staphylococcus aureus [28]): 1 mg/L (≈ 2.46 µM) | MIC (Cutibacterium acnes): 0.06 mg/L (≈ 0.147 µM) | MIC (Staphylococcus aureus [11]): 0.5 mg/L (≈ 1.23 µM) | MIC (Enterococcus): 1 mg/L (≈ 2.46 µM) | MIC (Bacillus subtilis): 0.125 mg/L (≈ 0.307 µM) | MIC (Staphylococcus aureus [29]): 0.5 mg/L (≈ 1.23 µM) | MIC (Staphylococcus aureus [12]): 0.5 mg/L (≈ 1.23 µM) | MIC (Enterococcus faecalis [14]): 0.125 mg/L (≈ 0.307 µM)

C=C1C(=O)c2ccccc2OC1c1ccccc1 (stereo unspecified)
MIC (Aspergillus niger): 100 mg/L (≈ 423 µM) | MIC (Trichophyton benhamiae [4]): 6.2 mg/L (≈ 26.2 µM)

CN(C)CC1(C)C(=O)c2ccccc2OC1c1ccccc1 (stereo unspecified)
MIC (Staphylococcus aureus [5]): > 50 mg/L | MIC (Enterococcus faecalis [1]): > 50 mg/L | MIC (Aspergillus niger): > 50 mg/L | MIC (Candida albicans [6]): > 50 mg/L | MIC (Trichophyton benhamiae [7]): > 50 mg/L

C=C1C(=O)c2cc(C)ccc2OC1c1ccccc1 (stereo unspecified)
MIC (Trichophyton benhamiae [7]): 6.2 mg/L (≈ 24.8 µM)
